Compound activity from PubChem BioAssay.
TROY signal inh = TROY signaling inhibition | Q293 LMP1-TROYcd NF-kB luciferase reporter, 4 h | inhibition, % at 10 µM | 0.98% of 360,000 active;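 active means compounds whose plate-normalised and pattern-corrected inhibition of the luciferase reporter signal at the single screening dose is 50% or more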
LGR2 inh = inhibitors of bursicon-induced Drosophila LGR2 receptor cAMP signaling | AID 720647 | 0.35% of 380,000 active | HEK293 LGR2, CRE-luciferase, bursicon-stimulated, 4 h | inhibition, % at 9.99 µM;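 active means drop in luminescence signal, shown as inhibition above about 50% in the replicate tests, limit read from the data, passing the limit was not always enough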;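 further: agonist challenge used bursicon conditioned medium at about half maximal strength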
EWS-Fli inh = EWS/Fli transcriptional activity inhibition; inhibition, % at 12.6 µM; AID 651661; A673 NR0B1-luciferase reporter, viability-normalised; 0.67% of 350,000 active;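 active means mean inhibition of at least 50% after viability correction, with every replicate also passing that limit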;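 further: firefly luciferase signal divided by Alamar Blue viability fluorescence both relative to DMSO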
TWEAK-Fn14 inh = blocks TWEAK-Fn14 interaction in a reporter cell assay; AID 1159606; 2% of 360,000 active; inhibition, % at 10 µM; TWEAK-stimulated Fn14 reporter cells, luciferase luminescence, 8 h; in the data active means inhibition above about 50%
FN deposit inh = fibronectin deposition inhibition. inhibition, % at 12.6 µM. AH1F fibroblasts, Alexa488-fibronectin deposition fluorescence, overnight. AID 743247. 0.086% of 350,000 active;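 active means mean inhibition across replicates of 30% or more, regardless of how many single replicates reach that level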
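Material: AH1F fibroblast monolayer depositing Alexa488-labelled fibronectin into matrix / Amount: 10000 AH1F cells per well / Signal: fluorescence 485/525 nm / Medium: DMEM, 2% serum / Compound: single dose, pinned / Incubation: 1 h cell adhesion before compound, then overnight fibronectin incubation / Reagent: Alexa488-FN, 24 nM final / Read-out: inhibition of fibronectin deposition signal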
XiGFP reactiv = reactivates the inactive X chromosome in mouse fibroblasts; activation, % at 7.58 µM; 0.055% of 360,000 active; XiGFP mouse fibroblasts, % GFP-positive cells imaging, 3 d; cells co-treated with 5-aza-dC sensitizer; scaled so ellipticine positive control = 100%; AID 743238;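 active means mean normalized replicate activation at least 10% and every replicate at or above 10%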
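Material: XiGFP fibroblasts, SV40-immortalized. Buffer or medium: DMEM plus 5-aza-dC sensitizer. Compound: single concentration per compound, delivered by pin transfer. Times: 3 days compound exposure. Controls: ellipticine 6 µM.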
Large screens that a line does not name were inactive. Shown are actives, neighbours in structure and some others; about 2.3% of the full set was active somewhere.

COc1ccc(CN(C)C[C@H]2OCCCC[C@@H](C)Oc3ccc(NS(=O)(=O)c4ccc(C)cc4)cc3C(=O)N([C@H](C)CO)C[C@H]2C)cc1	EWS-Fli inh 59 (no result: TROY signal inh, TWEAK-Fn14 inh, FN deposit inh)
O=C(CSc1ccccn1)Nc1nonc1[N+](=O)[O-]	TROY signal inh 68, TWEAK-Fn14 inh 69 (no result: EWS-Fli inh)
CC(=O)Nc1ccc2c(c1)C(=O)N(C)C[C@H](C)[C@@H](CN(C)C)O2	none (no result: TROY signal inh, LGR2 inh, EWS-Fli inh, TWEAK-Fn14 inh)
Cc1cc(C(=O)COC(=O)c2ccc(Cl)c(S(N)(=O)=O)c2)c(C)n1CC1CCCO1 (stereo unspecified)	TROY signal inh 72, TWEAK-Fn14 inh 64
Cc1noc(C)c1NC(=O)N(C)C[C@H]1OCCCC[C@@H](C)Oc2ccc(NS(=O)(=O)c3ccc(Cl)cc3)cc2C(=O)N([C@H](C)CO)C[C@H]1C	none (no result: TROY signal inh, TWEAK-Fn14 inh)
O=C(Nc1ccc(Cl)cc1)/C(=C/c1cccc(O)c1)c1nc2ccccc2s1	TROY signal inh 83, LGR2 inh 86, TWEAK-Fn14 inh 104
CC(C)Cc1nnc(NC(=O)CSc2nc(N)cc(=O)[nH]2)s1	FN deposit inh active (no result: LGR2 inh, EWS-Fli inh, XiGFP reactiv)
COc1ccc(OCC(=O)NC(=S)NNC(=O)COc2ccc(Br)cc2Cl)cc1	none
Cc1cccc2cc(-c3nc4ccc(C(=O)O)cc4[nH]3)c(=O)oc12	TWEAK-Fn14 inh 85 (no result: LGR2 inh, EWS-Fli inh, FN deposit inh, XiGFP reactiv)
COc1cccc(NC(=O)N(C)C[C@H]2Oc3cc(-c4ccccc4F)ccc3S(=O)(=O)N([C@@H](C)CO)C[C@H]2C)c1	none (no result: TROY signal inh, LGR2 inh, TWEAK-Fn14 inh)
COCC(=O)N(C)C[C@@H]1Oc2cc(-c3ccncc3)ccc2S(=O)(=O)N([C@H](C)CO)C[C@H]1C	none (no result: TROY signal inh, TWEAK-Fn14 inh)
CO[C@H]1CN(C)C(=O)c2cc(NC(=O)NC(C)C)ccc2OC[C@@H](C)N(Cc2ccc(-c3ccccn3)cc2)C[C@H]1C	none (no result: TROY signal inh, TWEAK-Fn14 inh)
COc1cccc(NC(=O)c2cc3ccccc3oc2=O)c1	TWEAK-Fn14 inh 86
O=C(Cc1ccc(N2CCNC2=O)cc1)N1CCCC(Nc2ccc(F)c(F)c2)C1 (stereo unspecified)	none (no result: EWS-Fli inh)
Cc1csc(NC(=O)c2nc3nccc(C)n3n2)n1	none (no result: LGR2 inh, EWS-Fli inh, FN deposit inh, XiGFP reactiv)
Cc1ccc(S(=O)(=O)N2CCCCC2)cc1	none
CCOC(=O)N1C/C(=C\c2ccccc2)C(=O)/C(=C/c2ccccc2)C1	TROY signal inh 74 (no result: FN deposit inh)
O=C1C=CCCN1C(=O)/C=C/c1cccc(Br)c1	EWS-Fli inh 64 (no result: TROY signal inh, LGR2 inh, TWEAK-Fn14 inh, FN deposit inh, XiGFP reactiv)
CCc1cccc(OCC(=O)Nc2ccc(C)c(S(=O)(=O)N3CCCCCC3)c2)c1	TWEAK-Fn14 inh 50
COc1ccccc1C(=O)Nc1nc2ccccc2s1	TROY signal inh 85, LGR2 inh 105, EWS-Fli inh 93, TWEAK-Fn14 inh 104
O=C(Cn1ncc(Cl)c(Cl)c1=O)Nc1ccc2c(c1)OCO2	TWEAK-Fn14 inh 75
COc1ccc(OC)c(S(=O)(=O)Nc2cccc3ccccc23)c1	none (no result: LGR2 inh)
Cc1c(CCC(=O)O)c(=O)oc2cc3oc4c(c3cc12)CCCC4	EWS-Fli inh 57, TWEAK-Fn14 inh 51
CCCN1[C@@H]2c3ccc(-c4ccccc4)c(=O)n3C[C@@H]2[C@@H](CO)[C@@H]1C(=O)NCC1CC1	none (no result: TROY signal inh, TWEAK-Fn14 inh, FN deposit inh)
Cc1ccnc2nc(C(=O)Nc3nc4ccccc4s3)nn12	TWEAK-Fn14 inh 67
COC(=O)c1ccc(C(=O)Nc2ccc3nc(-c4ccncc4)[nH]c3c2)cc1	none
CCC(=O)N(C)C[C@@H]1Oc2cc(-c3ccncc3)ccc2S(=O)(=O)N([C@@H](C)CO)C[C@@H]1C	none (no result: TROY signal inh, TWEAK-Fn14 inh, FN deposit inh)
CCC(=O)N1CCc2cc(Br)cc(S(=O)(=O)NCCCN(C)Cc3ccccc3)c21	none
Cc1nn(-c2ccccc2)c(C)c1/C=N/NC(=O)c1cc(C(C)(C)C)[nH]n1	none (no result: EWS-Fli inh, FN deposit inh, XiGFP reactiv)
O=C(CNc1ccccc1F)Nc1cc(S(=O)(=O)N2CCCCC2)ccc1Cl	none
Cc1nc2sc3c(NCc4ccco4)ncnc3c2c2c1COC(C)(C)C2	TROY signal inh 55, TWEAK-Fn14 inh 87 (no result: LGR2 inh, EWS-Fli inh, FN deposit inh, XiGFP reactiv)
O=c1c2c(-c3ccccc3)csc2nc2c3ccccc3c(NCCN3CCOCC3)nn12	LGR2 inh 64
CCCc1cc(=O)[nH]c(SCC(=O)Nc2ccc(Br)cc2Br)n1	TROY signal inh 68
Cc1ccc(C2=NN(C(=O)CN3CCN(C4CCS(=O)(=O)C4)CC3)C(c3ccco3)C2)cc1 (stereo unspecified)	TROY signal inh 66, TWEAK-Fn14 inh 71
CC1(C)CC(=O)C2=C(C1)OC1=C(C(=O)CC(C)(C)C1)C2c1ccc(O)cc1O	TROY signal inh 82, TWEAK-Fn14 inh 104 (no result: LGR2 inh, EWS-Fli inh, XiGFP reactiv)
COc1cc(C(C)=O)ccc1OCC(=O)Nc1ccc(C)c(S(=O)(=O)N2CCCCCC2)c1	TROY signal inh 63, TWEAK-Fn14 inh 84
CNC[C@@H]1OCCCC[C@@H](C)Oc2ccc(NC(=O)Nc3c(C)noc3C)cc2C(=O)N([C@H](C)CO)C[C@H]1C	none (no result: TROY signal inh, TWEAK-Fn14 inh, FN deposit inh)
COc1ccc(NC(=O)N[C@H]2CC[C@H](CCNC(=O)c3ccccc3F)O[C@H]2CO)cc1	none (no result: TROY signal inh, TWEAK-Fn14 inh)
O=C1NC(=O)c2cc(NC(=O)C3COc4ccccc4O3)ccc21 (stereo unspecified)	none
CCc1ccc(NC(=O)CSc2nc(CSc3ccc(C)cc3)cc(=O)[nH]2)cc1	none
